Data set [1] can be described thus: Clearance in cynomolgus monkey at 1 to 2 mg/kg, iv. The class given is ADME, organism-based, Macaca fascicularis. Details: dose 1-2 mg/kg, route intravenous. The following applies: in vivo. In a few lines:
(§1)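 Male cynomolgus monkeys received a single i.v. dose of about 1–2 mg/kg in isotonic phosphate-mannitol vehicle, given as cassettes (typically n ≤ 8). Plasma was protein-precipitated with 0.5% formic acid in acetonitrile and peptide measured by reversed-phase HPLC. Parameters were fitted with mono- or biexponential models.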

The nature of data set [2]: Half life in cynomolgus monkey at 1 to 2 mg/kg, iv. The class given is ADME, organism-based, Macaca fascicularis. Details: dose 1-2 mg/kg, route intravenous. To be noted: in vivo. In a few lines:
as §1

For data set [3], the system named is Human immunodeficiency virus 1. Briefly: Antiviral activity against HIV1 3B infected in human PBMCs by reverse transcriptase assay. The format is functional, organism-based. The following applies: Human immunodeficiency virus 1, 3B. In a few lines:
(§2)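 CD8-depleted activated PBMC targets infected at high MOI by spinoculation; infected cells incubated with uninfected targets at 2 × 10⁵ cells per well with serially diluted peptide for 9 days. Fresh compound added and samples taken every 2–3 days. Replication read by reverse transcriptase assay; IC50 from reduction in RT signal relative to infected untreated wells.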

Data set [4] relates to Human immunodeficiency virus 1. Briefly: Antiviral activity against HIV1 098 isolate infected in human PBMCs by reverse transcriptase assay. The class given is functional, organism-based. Summed up: as §2
The test system of data set [5] is Human immunodeficiency virus 1. Put plainly: Antiviral activity against HIV1 098-T20 isolate infected in human PBMCs by reverse transcriptase assay. The format is functional, organism-based. Summed up:
as §2

Data set [6] has as its system Human immunodeficiency virus 1. Briefly: Antiviral activity against HIV1 098-T1249 isolate infected in human PBMCs by reverse transcriptase assay. The format is functional, organism-based. Summed up:
as §2

Data set [7] relates to Human immunodeficiency virus 1. Briefly: Antiviral activity against HIV1 098-T651 isolate infected in human PBMCs by reverse transcriptase assay. The class given is functional, organism-based. Summed up: as §2
Data set [8] relates to Human immunodeficiency virus 1. Briefly: Binding affinity to HIV1 gp41 heptad repeat 1 region assessed as thermal stability of HR1/HR2 peptide bundle complex at 1 uM in presence of 8M urea.

≈ marks a conversion by molar mass, not a printed value.

The clearance is the volume of plasma or blood freed of the substance per unit of time. One may read the half-life as the time in which the quantity being followed falls by half. What is called IC50 is the point on the concentration scale where inhibition reaches its midpoint.

`CC[C@H](C)[C@H](NC(=O)[C@H](CCC(N)=O)NC(=O)[C@H](C)NC(=O)[C@H](CCC(N)=O)NC(=O)[C@H](CCC(=O)O)NC(=O)[C@H](CC(C)C)NC(=O)[C@H](CC(C)C)NC(=O)[C@H](C)NC(=O)[C@@H](NC(=O)[C@@H](NC(=O)[C@H](CCCCN)NC(=O)[C@H](CCC(N)=O)NC(=O)[C@H](CCC(=O)O)NC(=O)[C@H](Cc1c[nH]c2ccccc12)NC(=O)[C@H](CCC(=O)O)NC(=O)[C@H](CCC(N)=O)NC(=O)[C@@H](N)Cc1c[nH]c2ccccc12)[C@@H](C)CC)[C@@H](C)O)C(=O)N[C@@H](CCC(N)=O)C(=O)N[C@@H](CCC(N)=O)C(=O)N[C@@H](CCC(=O)O)C(=O)N[C@@H](CCCCN)C(=O)N[C@@H](CC(N)=O)C(=O)N[C@@H](CCC(=O)O)C(=O)N[C@@H](Cc1ccc(O)cc1)C(=O)N[C@@H](CCC(=O)O)C(=O)N[C@@H](CC(C)C)C(=O)N[C@@H](CCC(N)=O)C(=O)N[C@@H](CCCCN)C(=O)N[C@@H](CC(C)C)C(=O)N[C@@H](CC(=O)O)C(=O)N[C@@H](CCCCN)C(=O)N[C@@H](Cc1c[nH]c2ccccc12)C(=O)N[C@@H](C)C(=O)N[C@@H](CO)C(=O)N[C@@H](CC(C)C)C(=O)N[C@@H](Cc1c[nH]c2ccccc12)C(=O)N[C@@H](CCC(=O)O)C(=O)N[C@@H](Cc1c[nH]c2ccccc12)C(=O)N[C@@H](Cc1ccccc1)C(=O)O` gave a clearance in data set [1] of 0.167 mL/min/kg. This compound gave a half-life in data set [2] of 5.9 h. For the same compound, the IC50 in data set [3] came out at 0.003 µg/mL (≈ 0.000601 µM); in data set [4], 0.013 µg/mL (≈ 0.0026 µM); in data set [5], 0.022 µg/mL (≈ 0.0044 µM); in data set [6] it was 0.363 µg/mL (≈ 0.0727 µM); in data set [7], 8.14 µg/mL (≈ 1.63 µM). Also, the Tm in data set [8] came to 59 °C.

For “H-TTWEAWDRAIAEYAARIEALIRALQELQEKNEAALREL-OH”, in data set [1], the clearance was 0.133 mL/min/kg. For the same compound, the half-life in data set [2] is 8.6 h. Also, the IC50 in data set [3] stood at 0.03 µg/mL; in data set [4] it was 0.054 µg/mL; in data set [5] it was 0.084 µg/mL; in data set [6] it was 0.147 µg/mL; in data set [7], 0.242 µg/mL. Also, the Tm in data set [8] is 82 °C.

Take “H-TTWEAWDRAIAEYAARIEALIRAAQEQQEKLEAALREL-OH”: the clearance in data set [1] is 0.15 mL/min/kg. This compound also gave a half-life in data set [2] of 17.9 h. In addition, the IC50 came to 0.012 µg/mL in data set [3]; 0.045 µg/mL in data set [4]; 0.028 µg/mL in data set [5]; 0.025 µg/mL in data set [6]; 0.044 µg/mL in data set [7]. Also, the Tm in data set [8] is 86 °C.

For the compound “H-TTWEAWDRAIAEYAARIEALIRALQEQQEKNEAILREL-OH”, in data set [1], the clearance is 0.2 mL/min/kg. In data set [2], this compound gave a half-life of 12.4 h. Further, the 50% inhibitory concentration (IC50) in data set [3] was 0.019 µg/mL; in data set [4] it was 0.043 µg/mL; in data set [5], 0.079 µg/mL; in data set [6], 0.038 µg/mL; in data set [7] it was 0.196 µg/mL. For the same compound, in data set [8], the Tm came to 85 °C.

In data set [1], “H-TTWEAWDRAIAEYAARIEALIRAAQELQEKNEAALREL-OH” had a clearance of 0.433 mL/min/kg. This compound showed a half-life in data set [2] of 7.6 h. Besides, the IC50 in data set [3] stood at 0.007 µg/mL; in data set [4], 0.021 µg/mL; in data set [5] it was 0.035 µg/mL; in data set [6], 0.03 µg/mL; in data set [7], 0.02 µg/mL. Also, the Tm in data set [8] stood at 89 °C.

For the compound “H-TTWEAWDRAIAEYAARIEALIRASQEQQEKNEAELREL-OH”, the clearance in data set [1] is 1.43 mL/min/kg. The half-life in data set [2] is 1.2 h. Further, the IC50 in data set [3] was 0.006 µg/mL; in data set [4], 0.013 µg/mL; in data set [5] it was 0.022 µg/mL; in data set [6], 0.072 µg/mL; in data set [7], 1.31 µg/mL. Also, in data set [8], the Tm was determined as 78 °C.

The compound `CC[C@H](C)[C@H](NC(=O)[C@H](CC(C)C)NC(=O)[C@H](CO)NC(=O)[C@H](Cc1cnc[nH]1)NC(=O)[C@H](NC(=O)[C@H](CC(C)C)NC(=O)[C@H](CO)NC(=O)[C@@H](NC(=O)[C@H](Cc1ccc(O)cc1)NC(=O)[C@H](CC(N)=O)NC(=O)[C@H](CC(N)=O)NC(=O)[C@@H](NC(=O)[C@H](CCC(=O)O)NC(=O)[C@H](CCCNC(=N)N)NC(=O)[C@H](CC(=O)O)NC(=O)[C@H](Cc1c[nH]c2ccccc12)NC(=O)[C@H](CCC(=O)O)NC(=O)[C@H](CCSC)NC(=O)[C@H](Cc1c[nH]c2ccccc12)NC(=O)[C@@H](NC(=O)[C@@H](N)CCSC)[C@@H](C)O)[C@@H](C)CC)[C@@H](C)O)[C@@H](C)CC)C(=O)N[C@@H](CCC(=O)O)C(=O)N[C@@H](CCC(=O)O)C(=O)N[C@@H](CO)C(=O)N[C@@H](CCC(N)=O)C(=O)N[C@@H](CC(N)=O)C(=O)N[C@@H](CCC(N)=O)C(=O)N[C@@H](CCC(N)=O)C(=O)N[C@@H](CCC(=O)O)C(=O)N[C@@H](CCCCN)C(=O)N[C@@H](CC(N)=O)C(=O)N[C@@H](CCC(=O)O)C(=O)N[C@@H](CCC(N)=O)C(=O)N[C@@H](CCC(=O)O)C(=O)N[C@@H](CC(C)C)C(=O)N[C@@H](CC(C)C)C(=O)O` gave a clearance in data set [1] of 7.2 mL/min/kg. The half-life in data set [2] was 0.3 h. Further, the IC50 in data set [3] was determined as 0.008 µg/mL (≈ 0.00179 µM); in data set [4] it was 0.033 µg/mL (≈ 0.00736 µM); in data set [5], 0.06 µg/mL (≈ 0.0134 µM); in data set [6], 0.151 µg/mL (≈ 0.0337 µM); in data set [7], 7.6 µg/mL (≈ 1.7 µM). For the same compound, the Tm in data set [8] was determined as 68 °C.

(Values after ChEMBL document CHEMBL1147044, “Design of helical, oligomeric HIV-1 fusion inhibitor peptides with potent activity against enfuvirtide-resistant virus” (Proc Natl Acad Sci U S A, 2007).)
